Results taken from ChEMBL document CHEMBL4359882, “Synthesis, molecular docking, and QSAR study of bis-sulfonamide derivatives as potential aromatase inhibitors” (Bioorg Med Chem, 2019).

Columns and labels:
Aromatase = molecular target: T1, Aromatase (Homo sapiens, UniProt P11511); assay: Inhibition of recombinant human aromatase expressed in baculovirus infected insect cells using O-benzyl fluorescein benzyl ester as substrate in presence of NADPH generating system by fluorescence based analysis
T1 sequence (P11511 whole entry): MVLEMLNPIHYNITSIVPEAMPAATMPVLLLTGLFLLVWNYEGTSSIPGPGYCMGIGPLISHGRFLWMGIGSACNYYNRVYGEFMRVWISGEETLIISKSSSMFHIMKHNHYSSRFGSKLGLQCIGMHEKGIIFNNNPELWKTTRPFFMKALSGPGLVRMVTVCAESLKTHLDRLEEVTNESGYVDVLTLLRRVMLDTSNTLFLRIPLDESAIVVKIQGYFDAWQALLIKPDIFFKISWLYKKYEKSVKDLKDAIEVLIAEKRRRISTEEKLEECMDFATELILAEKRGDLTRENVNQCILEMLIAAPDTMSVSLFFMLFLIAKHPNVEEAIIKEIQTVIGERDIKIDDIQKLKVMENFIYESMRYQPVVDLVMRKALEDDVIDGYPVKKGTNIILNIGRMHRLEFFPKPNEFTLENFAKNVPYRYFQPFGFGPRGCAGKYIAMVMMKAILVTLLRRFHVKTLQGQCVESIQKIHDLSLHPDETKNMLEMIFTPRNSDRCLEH

T47D = assay: Cytotoxicity against human T47D cells assessed as reduction in cell growth measured after 48 hrs by MTT assay; type: functional, cell-based
In short: (§1)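 T47-D cells kept in RPMI-1640 with 2 mM L-glutamine, insulin, 4.5 g/L glucose and 10% FBS. MRC-5 cells kept in DMEM with 10% FBS. Cells seeded at 10,000-20,000 per well and preincubated 24 h at 37 °C in 5% CO2. Serial dilutions added, then incubated 48 h. MTT for 2-4 h, formazan dissolved in DMSO, read at 550/650 nm. IC50 is the concentration giving 50% growth inhibition.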

MRC5 = assay: Cytotoxicity against human MRC5 cells assessed as reduction in cell growth measured after 48 hrs by MTT assay; type: cell-based; conditions: MRC5, 48 h; in short: as §1
Homo sapiens = species: Homo sapiens; assay: Selectivity index, ratio of IC50 for human MRC5 cells by MTT assay to IC50 for human recombinant aromatase expressed in baculovirus infected insect cells
[1] = Homo sapiens, T47D, 48 h, read-out: IC50

Row | Structure (SMILES) | IC50 (Aromatase) [µM] | IC50 (T47D; [1]) | IC50 (MRC5) | Ratio IC50 (Homo sapiens) | IC50 (T47D; t47d)
1 | S=C(NCc1cccc(CNC(=S)Nc2ccc(Cl)cc2)c1)Nc1ccc(Cl)cc1 | 5.5 |  |  |  | 
2 | O=[N+]([O-])c1ccc(S(=O)(=O)NCc2cccc(CNS(=O)(=O)c3ccc([N+](=O)[O-])cc3)c2)cc1 | 0.37 | 39.3 µM | > 50 µg/mL | > 267 | 
3 | O=[N+]([O-])c1ccc(NC(=S)NCc2cccc(CNC(=S)Nc3ccc([N+](=O)[O-])cc3)c2)cc1 | 0.8 |  |  |  | 
4 | O=[N+]([O-])c1ccccc1S(=O)(=O)NCc1cccc(CNS(=O)(=O)c2ccccc2[N+](=O)[O-])c1 | 3.67 | 75.4 µM | > 50 µg/mL | > 26.9 | 
5 | N#Cc1ccc(S(=O)(=O)NCc2ccc(CNS(=O)(=O)c3ccc(C#N)cc3)cc2)cc1 | 0.66 | > 50 µg/mL | 92.8 µM | 141 | 
6 | COc1cccc2c1C(=O)c1c(O)c3c(c(O)c1C2=O)C[C@@](O)(C(=O)CO)C[C@@H]3O[C@H]1C[C@H](N)[C@H](O)[C@H](C)O1 [DOXORUBICIN] |  | 0.88 µM | 2.19 µM |  | 
7 | Cc1cc(C)c(C)c(S(=O)(=O)NCc2ccc(CNS(=O)(=O)c3c(C)c(C)cc(C)c3C)cc2)c1C | > 12.5 | > 50 µg/mL | 16.3 µM |  | 
8 | O=S(=O)(NCc1cccc(CNS(=O)(=O)c2ccc3ccccc3c2)c1)c1ccc2ccccc2c1 | 0.21 | > 50 µg/mL | > 50 µg/mL | > 461 | 
9 | O=S(=O)(Nc1cccc(NS(=O)(=O)c2ccc(Cl)cc2)c1)c1ccc(Cl)cc1 | 0.78 | 87.2 µM | 63.1 µM | 80.9 | 
10 | O=S(=O)(NCc1cccc(CNS(=O)(=O)c2ccc(Br)cc2)c1)c1ccc(Br)cc1 | 0.06 |  | > 50 µg/mL | > 1450 | Nd(Insoluble)
11 | O=S(=O)(NCc1cccc(CNS(=O)(=O)c2ccc(F)cc2)c1)c1ccc(F)cc1 | 2.19 |  | > 50 µg/mL | > 50.5 | Nd(Insoluble)
12 | N#Cc1ccc(S(=O)(=O)NCc2cccc(CNS(=O)(=O)c3ccc(C#N)cc3)c2)cc1 | 0.16 | 69.3 µM | > 50 µg/mL | > 670 | 

The remaining compounds from weak to strong by IC50 (Aromatase), led by results:

Row | IC50 (Aromatase) [µM] | Structure (SMILES) | IC50 (T47D; [1]) | IC50 (MRC5) | Ratio IC50 (Homo sapiens) | IC50 (T47D; t47d)
13 | 11.6 | COc1ccc(S(=O)(=O)NCc2cccc(CNS(=O)(=O)c3ccc(OC)cc3)c2)cc1 | 75.3 µM | > 50 µg/mL | > 9.04 | 
14 | 3.3 | Nc1cccc(S(=O)(=O)NCc2cccc(CNS(=O)(=O)c3cccc(N)c3)c2)c1 | 90.6 µM | > 50 µg/mL | > 33.9 | 
15 | 3.2 | Cc1cc(C)c(C)c(S(=O)(=O)NCc2cccc(CNS(=O)(=O)c3c(C)c(C)cc(C)c3C)c2)c1C | 30.9 µM | 80.9 µM | 25.3 | 
16 | 2.75 | O=[N+]([O-])c1cccc(S(=O)(=O)NCc2cccc(CNS(=O)(=O)c3cccc([N+](=O)[O-])c3)c2)c1 | > 50 µg/mL | > 50 µg/mL | > 35.9 | 
17 | 0.53 | COc1ccc(S(=O)(=O)Nc2cccc(NS(=O)(=O)c3ccc(OC)cc3)c2)cc1 | > 50 µg/mL | > 50 µg/mL | > 210 | 
18 | 0.43 | O=S(=O)(NCc1cccc(CNS(=O)(=O)c2ccc(C(F)(F)F)cc2)c1)c1ccc(C(F)(F)F)cc1 | 75.4 µM | 74.6 µM | 173 | 
19 | 0.28 | CC(=O)c1ccc(S(=O)(=O)NCc2cccc(CNS(=O)(=O)c3ccc(C(C)=O)cc3)c2)cc1 | > 50 µg/mL | > 50 µg/mL | > 357 | 
20 | 0.13 | Cc1ccc(S(=O)(=O)NCc2cccc(CNS(=O)(=O)c3ccc(C)cc3)c2)cc1 | 43.9 µM | > 50 µg/mL | > 865 | 
21 | 0.05 | O=S(=O)(NCc1cccc(CNS(=O)(=O)c2ccc(Cl)cc2)c1)c1ccc(Cl)cc1 | 37.5 µM | 68.5 µM | 1370 | 
